# According to ChEMBL document CHEMBL2375243, “Synthesis and antioxidant properties of substituted 2-phenyl-1H-indoles” (Bioorg Med Chem Lett, 2013):
# Calls of active or inactive are those of the source. The calls are words filed in the database; no cut-off is given here.
# How the values were obtained:
# Liver [1] = experiment: Antioxidant activity in Wistar rat liver assessed as inhibition of Fe2+/ascorbate-induced lipid peroxidation at 1 mM after 1 hr by TBARS assay relative to control; assay type: functional, tissue-based
# Procedure, shortened: (§1)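 Lipid peroxidation assay: MDA formation measured with thiobarbituric acid. Tested at 1 mM and 0.1 mM, melatonin as positive control. Values are % mean inhibition from at least triplicate analyses.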
# [2] = system: Radical scavenging activity; experiment: Antioxidant activity of the compound assessed as DPPH free radical scavenging activity at 1 mM after 30 mins by spectrophotometric analysis relative to control; assay type: functional
# Procedure, shortened: (§2)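 Free-radical scavenging measured as bleaching of the stable radical DPPH at 517 nm. Tested at 1 mM and 0.1 mM, melatonin as positive control. Results are % mean inhibition, average of at least triplicate analyses.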
# [3] = Antioxidant activity of the compound assessed as inhibition of xanthine-xanthine oxidase-mediated superoxide radical formation at 1 mM after 3 mins by NBT reduction assay relative to control; assay type: functional
# Procedure, shortened: (§3)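 Superoxide anion generated by xanthine/xanthine oxidase and detected spectrophotometrically by nitroblue tetrazolium reduction. Test concentrations 1 mM and 0.1 mM, melatonin as positive control. Values are % mean inhibition from at least triplicate determinations.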
# [4] = Antioxidant activity of the compound assessed as inhibition of xanthine-xanthine oxidase-mediated superoxide radical formation at 0.1 mM after 3 mins by NBT reduction assay relative to control; assay type: functional; procedure, shortened: as §3
# [5] = system: Radical scavenging activity; experiment: Antioxidant activity of the compound assessed as DPPH free radical scavenging activity at 0.1 mM after 30 mins by spectrophotometric analysis relative to control; assay type: functional; procedure, shortened: as §2
# Liver [6] = experiment: Antioxidant activity in Wistar rat liver assessed as inhibition of Fe2+/ascorbate-induced lipid peroxidation at 0.1 mM after 1 hr by TBARS assay relative to control; assay type: functional, tissue-based; procedure, shortened: as §1
Structure (SMILES),inhibition (Liver [1]) [%],inhibition [2],inhibition [3],inhibition [4],inhibition [5],inhibition (Liver [6]) [%]
COc1ccc(-c2cc3cc(F)ccc3[nH]2)cc1OC,24,21%,51%,inactive,2%,10
Nc1ccc(-c2cc3cccc(F)c3[nH]2)cc1,30,77%,23%,15%,43%,26
O=[N+]([O-])c1ccc(-c2cc3cc(F)cc(Cl)c3[nH]2)cc1,20,5%,39%,inactive,inactive,5
COc1ccc(-c2cc3ccccc3[nH]2)cc1OC,27,44%,70%,12%,12%,13
COc1ccc(-c2cc3ccccc3[nH]2)cc1,24,38%,43%,12%,6%,14
COc1ccc2[nH]cc(CCNC(C)=O)c2c1,85,98%,75%,19%,81%,45
COc1cc(-c2cc3cc(F)ccc3[nH]2)cc(OC)c1OC,19,23%,50%,9%,3%,10
COc1ccc(-c2cc3cc(F)cc(Cl)c3[nH]2)cc1,33,inactive,32%,inactive,inactive,6
Nc1ccc(-c2cc3ccc(Cl)cc3[nH]2)cc1,35,77%,20%,17%,50%,35
COc1ccc(-c2cc3cc(F)cc(Cl)c3[nH]2)cc1OC,24,10%,39%,inactive,inactive,13
Nc1ccc(-c2cc3cc(F)ccc3[nH]2)cc1,19,28%,35%,20%,18%,17
Nc1ccc(-c2cc3c(Cl)cccc3[nH]2)cc1,30,69%,18%,inactive,44%,30
COc1ccc2[nH]c(-c3ccc(N)cc3)cc2c1,42,85%,35%,14%,69%,33
Nc1ccc(-c2cc3ccc(F)cc3[nH]2)cc1,35,80%,81%,35%,65%,22
Nc1ccc(-c2cc3cc(Cl)ccc3[nH]2)cc1,31,70%,22%,inactive,23%,30
COc1cc(-c2cc3ccccc3[nH]2)cc(OC)c1OC,28,35%,42%,13%,9%,33
COc1ccc(-c2cc3cc(F)ccc3[nH]2)cc1F,13,inactive,inactive,inactive,inactive,7
Nc1ccc(-c2cc3ccccc3[nH]2)cc1,26,74%,30%,16%,43%,13
